Shown are actives, neighbours in structure and some others; about 2.2% of the full set was active somewhere.
PKD1 inh: PKD1 (human) kinase inhibition. Q15139. PKD1 kinase fluorescence polarization assay. inhibition, % (test concentration not listed). 200,000 compounds, 0.056% hits; in the data active means inhibition above about 50%
Target sequence (Q15139 whole entry, looked up): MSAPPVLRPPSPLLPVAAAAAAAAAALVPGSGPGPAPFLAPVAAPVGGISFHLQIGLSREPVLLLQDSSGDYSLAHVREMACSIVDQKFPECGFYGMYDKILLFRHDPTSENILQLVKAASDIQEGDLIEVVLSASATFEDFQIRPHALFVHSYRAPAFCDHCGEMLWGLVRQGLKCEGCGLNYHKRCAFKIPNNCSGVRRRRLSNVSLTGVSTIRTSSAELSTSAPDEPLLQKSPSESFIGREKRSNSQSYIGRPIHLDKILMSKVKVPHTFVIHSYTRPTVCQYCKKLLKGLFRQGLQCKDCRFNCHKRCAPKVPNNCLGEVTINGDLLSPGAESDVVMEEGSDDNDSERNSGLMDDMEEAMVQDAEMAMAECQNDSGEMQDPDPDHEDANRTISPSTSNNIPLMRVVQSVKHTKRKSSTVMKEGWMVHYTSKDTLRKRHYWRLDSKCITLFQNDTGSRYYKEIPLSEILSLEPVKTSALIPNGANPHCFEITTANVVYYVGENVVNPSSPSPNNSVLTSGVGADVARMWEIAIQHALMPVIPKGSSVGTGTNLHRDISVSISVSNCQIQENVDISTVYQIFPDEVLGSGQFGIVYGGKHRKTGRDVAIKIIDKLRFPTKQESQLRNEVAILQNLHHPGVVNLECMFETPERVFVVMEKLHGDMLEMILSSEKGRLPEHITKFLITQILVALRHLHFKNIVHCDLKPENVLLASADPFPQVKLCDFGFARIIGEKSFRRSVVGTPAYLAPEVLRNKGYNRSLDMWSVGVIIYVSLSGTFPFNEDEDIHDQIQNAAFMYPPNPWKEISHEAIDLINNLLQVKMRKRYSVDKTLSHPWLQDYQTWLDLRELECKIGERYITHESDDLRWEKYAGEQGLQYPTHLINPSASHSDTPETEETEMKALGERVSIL
C8 TRAIL sens: sensitizes caspase-8 expressing cells to TRAIL | 360,000 compounds, 1% hits | inhibition (viability loss, TRAIL sensitization), % at 10 µM | AID 624354 | NB7+C8 cells + TRAIL, ATPlite viability luminescence;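 active means compounds causing at least 50% loss of cell viability in the single-dose screen, relative to plate controls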
Wee1 stabilizer: inhibitors of human Wee1 degradation; reporter increase, % at 5 µM; P30291; 220,000 compounds, 1.2% hits; HeLa Luc-Wee1K328M stability, luciferase luminescence; 100% = proteasome inhibitor MG132 effect; AID 1321;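 active means activation above the mean of all tested compounds plus 3 SD, set per screening run, cut at about 8.8% in these data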;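 further: cells exposed to compound for 20 h before luminescence read; 0% = DMSO alone and 100% = MG132 at 30 µM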
FLuc inh counter: Photinus pyralis luciferase inhibition counter-screen; ATPLite firefly luciferase biochemical luminescence, 10 min; inhibition, % at 10 µM; 200,000 compounds, 1.5% hits; P08659;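 active means inhibition above about 50% when tested at 10 µM, limit read from the data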
PPC-1+TRAIL kill: kills PPC-1 cancer cells in the presence of TRAIL. PPC-1 cells + TRAIL, ATPLite viability luminescence. cell killing (% activity), % at 4 µM or 5 µM. 220,000 compounds, 0.41% hits. AID 1443;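 active means cell killing above 50% in the first pass at 4 µM, then a duplicate retest at 5 µM averaging 50% or more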;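 further: plate controls were cells with TRAIL plus DMSO for no effect and medium-only wells lacking cells for full effect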
FLuc stim CS: affects firefly luciferase, flagging false hits in luciferase stimulation screens | P08659 | ATPlite luciferase biochemical, luminescence, 10 min; 0 = ATP-free wells, 1 = DMSO control | activation factor at 10 µM | 200,000 tested, under 10 active;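 active means luciferase activation factor, scaled between plate controls, of at least 2 with compound at 10 µM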
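Material: luciferase plus luciferin reagent, cell-free. Medium: PBS buffer for ATP. Also added: ATP substrate, dispensed from a 10.24 µM working solution in PBS. Doses: test compounds dosed from 2 mM stocks in 100% DMSO. Incubation: 10 min post-reagent at room temperature. Technique: light output (luminescence). Read-out basis: luminescence gain marking luciferase activators.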
PPC-1 tox: kills PPC-1 cells | cytotoxicity, % at 5 µM | AID 1447 | PPC-1 viability, ATPlite luminescence, overnight | shares compounds with PPC-1+TRAIL kill | 1,200 compounds, 50% hits;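 active means reconfirmed compounds whose average cytotoxicity reaches 50% or more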;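 further: 0% = DMSO-treated cells and 100% = wells holding medium but no cells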
Numbers without * were called inactive.

How did Cc1csc(NC(=O)C2COc3ccccc3O2)n1 (stereo not given) do in these assays?
PKD1 inh: 4.1; C8 TRAIL sens: 12.5; Wee1 stabilizer: 1.1; FLuc inh counter: 48.2; PPC-1+TRAIL kill: 1.7; FLuc stim CS: 0.5

Results for NCCCCCC(=O)N/N=C/c1coc2ccccc2c1=O ?
C8 TRAIL sens: -12.1; Wee1 stabilizer: 2.6; PPC-1+TRAIL kill: 4.0

How did CN1CCN(C(=O)c2ccc(COc3ccc(C(C)(C)C)cc3)o2)CC1 do in these assays?
PKD1 inh: 2.5; C8 TRAIL sens: 11.1; Wee1 stabilizer: -0.5; FLuc inh counter: 27.1; PPC-1+TRAIL kill: 21.7; FLuc stim CS: 0.7; PPC-1 tox: 21.9

What do the screens show for `NC(=N\N=CCc1ccccc1)/C(N)=N/N=CCc1ccccc1`?
C8 TRAIL sens: -3.7

Results for Cc1ccccc1NC(=O)c1cnc2ccccn2c1=O ?
PKD1 inh: 8.1; C8 TRAIL sens: 68.0*; Wee1 stabilizer: -0.9; FLuc inh counter: 82.3*; PPC-1+TRAIL kill: 58.9*; FLuc stim CS: 0.2; PPC-1 tox: 60.9*

Results for Cc1ccc(-c2ccnc3c(Cl)c(C)nn23)cc1 ?
C8 TRAIL sens: -17.5

What do the screens show for `C/C(=N\NC(=O)c1n[nH]c2c1CCC2)c1ccco1`?
C8 TRAIL sens: 63.7*; Wee1 stabilizer: 9.3*; PPC-1+TRAIL kill: 39.5; PPC-1 tox: 40.2

How did COc1cc(OC)c(C(=O)OCC(=O)Nc2nnc(-c3ccccc3)o2)cc1OC do in these assays?
C8 TRAIL sens: 11.7

Results for Cc1cc(C)n(-c2nnc(C)n2N)n1 ?
PKD1 inh: -2.8; C8 TRAIL sens: -14.7; Wee1 stabilizer: -1.6; FLuc inh counter: -7.1; PPC-1+TRAIL kill: -16.8; FLuc stim CS: 1.1

What do the screens show for `Cc1ccc(OCC(=O)Nc2sc3c(c2C#N)CC(C)(C)NC3(C)C)cc1`?
PKD1 inh: 2.6; C8 TRAIL sens: 17.5; Wee1 stabilizer: 2.3; FLuc inh counter: -1.3; PPC-1+TRAIL kill: 12.6; FLuc stim CS: 1

What do the screens show for `O=c1c(Cl)c(N2CCCCC2)cnn1-c1nc2ccccc2[nH]1`?
PKD1 inh: -0.7; C8 TRAIL sens: 87.4*; Wee1 stabilizer: -2.6; FLuc inh counter: 96.9*; PPC-1+TRAIL kill: 92.0*; FLuc stim CS: 0; PPC-1 tox: 92.1*

Results for Cc1ccc(O)c(N=Cc2sc3ccccc3c2Cl)c1 ?
PKD1 inh: -4.5; C8 TRAIL sens: -5.6; Wee1 stabilizer: -1.9; FLuc inh counter: 27.7; PPC-1+TRAIL kill: 24.0; FLuc stim CS: 0.7

What do the screens show for `COc1ccc(N=Nc2ccc(O)c3ncccc23)cc1`?
C8 TRAIL sens: 30.7; Wee1 stabilizer: 1.9; PPC-1+TRAIL kill: 39.0; PPC-1 tox: 48.6

How did N/C(=N\OC(=O)c1ccc(Cl)c(Cl)c1)c1ccccn1 do in these assays?
PKD1 inh: -6.3; C8 TRAIL sens: 65.7*; Wee1 stabilizer: -0.3; FLuc inh counter: 46.3; PPC-1+TRAIL kill: 7.0; FLuc stim CS: 0.5; PPC-1 tox: 17.6

What do the screens show for `Cc1ccc(Cn2ccsc2=NC(=O)CCl)cc1`?
PKD1 inh: -2.9; C8 TRAIL sens: 97.8*; Wee1 stabilizer: 0.1; FLuc inh counter: -2.0; PPC-1+TRAIL kill: 91.5*; FLuc stim CS: 1; PPC-1 tox: 90.8*

What do the screens show for `CC1Oc2ccccc2C=C1/C=N/NC(=O)c1ccccc1` (stereo not given)?
PKD1 inh: 4.8; C8 TRAIL sens: 19.1; Wee1 stabilizer: 2.8; FLuc inh counter: 43.8; PPC-1+TRAIL kill: 19.1; FLuc stim CS: 0.6

How did CC(C)CC(=O)Nc1ccc(-c2cn3ccsc3n2)cc1 do in these assays?
PKD1 inh: -1.2; C8 TRAIL sens: 82.8*; Wee1 stabilizer: -0.6; FLuc inh counter: 91.6*; PPC-1+TRAIL kill: 71.4*; FLuc stim CS: 0.1; PPC-1 tox: 71.0*

What do the screens show for `COCCn1nnnc1C(c1cc2ccc(OC)cc2[nH]c1=O)N1CCN(C2CCCCC2)CC1` (stereo not given)?
PKD1 inh: 13.2; C8 TRAIL sens: 2.4; Wee1 stabilizer: -0.1; FLuc inh counter: -2.6; PPC-1+TRAIL kill: -20.5; FLuc stim CS: 1; PPC-1 tox: -0.1

Results for CCCN(CC(=O)Nc1ccccc1C)C(=O)Cc1n[nH]c(=O)c2ccccc12 ?
C8 TRAIL sens: 2.5

How did O=C(c1c[nH]c2ccccc2c1=O)N1CCCCCC1 do in these assays?
PKD1 inh: -7.0; C8 TRAIL sens: 5.3; Wee1 stabilizer: -1.0; FLuc inh counter: -1.3; PPC-1+TRAIL kill: 24.4; FLuc stim CS: 1

Results for CC(C)CC(=O)N1CCN(Cc2ccccc2[N+](=O)[O-])CC1 ?
PKD1 inh: 7.5; C8 TRAIL sens: -0.8; Wee1 stabilizer: -0.7; FLuc inh counter: 3.0; PPC-1+TRAIL kill: 7.8; FLuc stim CS: 1

Results for COc1ccc(NC(=O)/C(C#N)=C\c2ccc(N3CCOCC3)o2)cc1 ?
PKD1 inh: -14.4; C8 TRAIL sens: 65.2*; Wee1 stabilizer: -0.5; FLuc inh counter: 83.8*; PPC-1+TRAIL kill: 55.3*; FLuc stim CS: 0.2; PPC-1 tox: 57.5*

Results for COc1ccc2nc(-c3cccc(N)c3)[nH]c2c1 ?
PKD1 inh: -1.9; C8 TRAIL sens: 52.4*; Wee1 stabilizer: 2.3; FLuc inh counter: 86.7*; PPC-1+TRAIL kill: 51.9*; FLuc stim CS: 0.1; PPC-1 tox: 52.5*

Results for O=c1c(-c2ccc3c(c2)OCCO3)coc2cc(O)cc(O)c12 ?
PKD1 inh: -6.1; C8 TRAIL sens: 32.2; Wee1 stabilizer: 0.6; FLuc inh counter: 62.4*; PPC-1+TRAIL kill: 33.8; FLuc stim CS: 0.4; PPC-1 tox: 35.9

Results for CCOc1ccc(NC(=O)CCCN2C(=O)C(c3ccccc3)Oc3cccnc32)cc1 (stereo not given) ?
C8 TRAIL sens: -5.3

How did CN1C2CCC1/C(=C\c1ccc(F)cc1)C(=O)/C2=C/c1ccc(F)cc1 do in these assays?
PKD1 inh: -12.5; C8 TRAIL sens: 4.9; Wee1 stabilizer: -0.9; FLuc inh counter: -5.7; PPC-1+TRAIL kill: -2.6; FLuc stim CS: 1.1

How did CC[C@@]1(C(=O)OC)N[C@H](CN(C)S(=O)(=O)c2ccccc2)[C@@H]2C(=O)N(C)C(=O)[C@@H]21 do in these assays?
C8 TRAIL sens: -6.6

What do the screens show for `CCCCCCCCC[n+]1cccc2c3ccccc3ccc21`?
PKD1 inh: -0.3; C8 TRAIL sens: 62.1*; Wee1 stabilizer: -1.9; FLuc inh counter: -5.7; PPC-1+TRAIL kill: 29.5; FLuc stim CS: 1.1; PPC-1 tox: 32.4

What do the screens show for `COc1ccccc1Nc1nnc(SCC2CCCCO2)s1` (stereo not given)?
PKD1 inh: -4.3; C8 TRAIL sens: 70.5*; Wee1 stabilizer: 3.5; FLuc inh counter: 86.0*; PPC-1+TRAIL kill: 65.0*; FLuc stim CS: 0.1; PPC-1 tox: 64.9*

What do the screens show for `CN(C)S(=O)(=O)c1ccc(C(=O)Nc2ccc(S(=O)(=O)NC3=NCCCCC3)cc2)cc1`?
PKD1 inh: -7.8; C8 TRAIL sens: -4.0; Wee1 stabilizer: 1.2; FLuc inh counter: -2.5; PPC-1+TRAIL kill: -5.0; FLuc stim CS: 1; PPC-1 tox: -10.5
